Assay results from different studies.
Each line is one published result; the experiments were not run side by side.
Target: Serine/threonine-protein kinase MRCK beta (CDC42BPB, Homo sapiens, UniProt Q9Y5S2)

`CNC(=O)c1ccc(Nc2ncc(C(F)(F)F)c(NCc3nccnc3N(C)S(C)(=O)=O)n2)cc1` gave a remaining binding of 90% (cell-free assay, competition with immobilised ligand; 0.1 µM).
The remaining binding of `CN(C)c1nccc(-c2cnn3ncccc23)n1` is reported as 100% (binding; 1 µM).
With `COc1cnc(Nc2cccc(S(N)(=O)=O)c2)nc1N1CCN(c2ccccc2)C(=O)C1` the remaining binding was 100% (binding, competition with immobilised ligand; 1 µM).
With `FC(F)(F)Oc1cccc(-c2cnc3ccc(-c4ccncc4)nn23)c1` the remaining binding was 22% (cell-free assay, competition with immobilised ligand; 5 µM).
The remaining binding of `N[C@H]1CCN(c2nccc(-c3cnn4ncccc34)n2)C1` is reported as 88% (binding; 1 µM).
The remaining binding of `O=C(c1ccc(Nc2ncc(Cl)c(-c3cc4ccccc4s3)n2)cc1)N1CCC(N2CCCC2)CC1` is reported as 56% (binding, competition with immobilised ligand; 1 µM).
`CO[C@@H](C)c1c(Nc2ccc([C@@H](N(C)C(=O)C3CCS(=O)(=O)CC3)C(F)(F)F)cc2)cnc2cc(Cl)nn12` has a remaining binding of 89% (cell-free assay, competition with immobilised ligand; 1 µM).
`O=C(c1ccc(Nc2ncc(Cl)c(-c3ccc(Cl)s3)n2)cc1)N1CCC(N2CCCC2)CC1` gave a remaining binding of 92% (binding, competition with immobilised ligand; 1 µM).
`COc1ccnn2ncc(-c3ccnc(N(C)C)n3)c12` has a remaining binding of 100% (binding; 1 µM).
The remaining binding of `O=C(O)[C@@H]1[C@@H](Cn2nnc3ccccc3c2=O)CC[C@H]1C(=O)c1ccc(OCCC2CCOCC2)cc1` is reported as 96% (cell-free assay, competition with immobilised ligand; 1 µM).
`CN(CCCC(F)(F)F)c1nccc(-c2cnn3ncccc23)n1` gave a remaining binding of 63% (binding; 1 µM).
`C[C@H](NC(=O)c1cnc2n1[C@](C)(Cc1ccc(C#N)cc1)C(=O)N2c1cc(Cl)c(F)c(Cl)c1)C(=O)NC1(c2ccccn2)CC1` has a remaining binding of 100% (cell-free assay, competition with immobilised ligand; 1 µM).
The remaining binding of `CN(c1nccc(-c2cnn3ncccc23)n1)C1CC1` is reported as 86% (binding; 1 µM).
`CC(C)CC(=O)N1CCc2nc(-c3ccc(Br)cc3)nc(N(C)Cc3ccccc3)c2C1` gave a remaining binding of 99% (cell-free assay, competition with immobilised ligand; 0.1 µM).
The remaining binding of `O=C(c1ccc(Nc2nccc(-c3cc4ccccc4s3)n2)cc1)N1CCC(N2CCCC2)CC1` is reported as 100% (binding, competition with immobilised ligand; 1 µM).
For `O=C(Nc1c[nH]nc1C(=O)NC1CCNCC1)c1cc(F)cc(F)c1`, the remaining binding was 100% (binding, competition with immobilised ligand; 1 µM).
The remaining binding of `COc1cnc(Nc2cccc(S(N)(=O)=O)c2)nc1N1CCN(c2ccccc2)CC1` is reported as 99% (binding, competition with immobilised ligand; 1 µM).
With `C=CC(=O)N1CCC(C(=O)NCC(=O)N2CCN(c3nc(-c4cnc(N)nc4C(F)F)nc(N4CCOCC4)n3)CC2)CC1` the remaining binding was 99% (binding, competition with immobilised ligand; 1 µM).
`CC1CCCN1c1nccc(-c2cnn3ncccc23)n1` (centres unmarked) gave a remaining binding of 97% (binding; 1 µM).
`O=C(O)c1cc(-c2ccc(C3CCNCC3)cc2)c2ccc(-c3ccc(C(F)(F)F)cc3)cc2c1` has a remaining binding of 100% (cell-free assay, competition with immobilised ligand; 1 µM).
